Sampled rows, rich in hits. Any-hit rate of the full collection: about 1.7%.
HNF4A DNA FP – change in binding of human HNF4 alpha to DNA | P41235 | HNF4a-FITC DNA binding, fluorescence polarization, 1 h | activity change, % at 10 µM | actives 0.3% (n = 360,000) | AID 1224865; in the data active = activity change above about 30%, passing the limit was not always enough
TPT1 inhibitor – blocks Candida albicans tRNA 2'-phosphotransferase; recombinant caTPT1, FP RNA substrate dephosphorylation; inhibition, % at 5 µM; actives 0.81% (n = 300,000); AID 1962;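 active = inhibition above the mean of all tested compounds plus 3 SD, set per screening campaign, cut at about 24% in these data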;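 also: plate controls were DMSO alone for no effect and ferristatin control at 100 nM for full effect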
IDE cell inh – cellular human IDE inhibition; HEK cells, FAbetaB cleavage, fluorescence polarization; AID 434962; inhibition, % at 5.59 µM; actives 0.41% (n = 320,000); P14735;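 active = percent inhibition above the average of all tested compounds plus 3 SD, set per screening campaign, cut at about 16% in these data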;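 also: IDE supplied by intact live HEK cells; FP after avidin binding of uncleaved biotin substrate so inhibition keeps polarization high; 0% = DMSO wells and 100% = 60 µM reference IDE inhibitor Ii1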
Rpn11 block – Rpn11 (human) deubiquitinase inhibition; O00487; human 26S proteasome, Ub4-pepOG fluorescence polarization; 20S core pre-blocked with epoxomicin; inhibition, % at 20 µM; actives 0.59% (n = 360,000); AID 588493;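 active = inhibition at 20 µM, scaled to each plate's controls, above about 33%, limit read from the data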
Target sequence (O00487 whole entry, looked up): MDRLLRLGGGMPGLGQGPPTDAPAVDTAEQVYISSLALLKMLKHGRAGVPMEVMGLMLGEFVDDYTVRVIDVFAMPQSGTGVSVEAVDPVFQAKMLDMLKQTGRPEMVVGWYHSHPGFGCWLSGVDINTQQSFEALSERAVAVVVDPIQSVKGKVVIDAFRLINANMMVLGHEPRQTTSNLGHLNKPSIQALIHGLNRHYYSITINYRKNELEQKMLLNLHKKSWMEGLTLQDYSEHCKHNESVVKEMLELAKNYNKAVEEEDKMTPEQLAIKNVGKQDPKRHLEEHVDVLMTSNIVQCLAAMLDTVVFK
IDE act – boosts human insulin-degrading enzyme activity in HEK cells; FAbeta-B cleavage, fluorescence polarization; 0% vehicle, 100% cell-free pure enzyme wells; AID 493087; activation, % at 5.96 µM; actives 0.073% (n = 340,000); P14735;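 active = activation above the mean of all tested compounds plus 3 SD, set per screening campaign, cut at about 17% in these data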
CSN inh – blocks human CSN-mediated cullin deneddylation. Q92905. Purified CSN, SCF-Nedd8-OG deneddylation, fluorescence polarization. inhibition, % at 12.5 µM. actives 0.38% (n = 360,000). AID 651999;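 active = pattern-corrected inhibition above about 35%, with an unprinted fluorescence ratio check between 0.5 and 1.5, limit read from the data, passing the limit was not always enough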;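 also: 0% = enzyme with substrate and 100% = substrate without enzyme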
Target sequence (Q92905 whole entry, looked up, one chain of several): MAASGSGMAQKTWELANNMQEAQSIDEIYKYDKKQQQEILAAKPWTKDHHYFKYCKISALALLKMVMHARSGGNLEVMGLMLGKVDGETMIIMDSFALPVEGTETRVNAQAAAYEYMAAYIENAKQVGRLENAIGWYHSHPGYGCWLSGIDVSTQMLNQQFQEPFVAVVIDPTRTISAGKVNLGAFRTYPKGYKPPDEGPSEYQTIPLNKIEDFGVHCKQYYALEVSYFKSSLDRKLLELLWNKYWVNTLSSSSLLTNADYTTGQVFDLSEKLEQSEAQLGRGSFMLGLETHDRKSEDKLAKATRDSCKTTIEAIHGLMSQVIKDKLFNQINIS
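test system = HEK293T-derived human Csn5 enzyme | amount = 0.24 nM Csn5 enzyme, final concentration | medium = Tris/NaCl/DTT buffer, pH 7.5 | schedule = 90 min reaction at room temperature | signal = FP | evaluation = inhibition of Csn5 cleavage, % | compound dosing = single dose of 12.5 µM compound with 0.25% DMSO | probe or stimulus = 10 nM SCFSkp2-Nedd8OG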
caTPT1 confirm – confirmation of Candida albicans TPT1 inhibitors | recombinant caTPT1, fluorescence polarization, RNase T1 coupled | inhibition, % at 5 µM | actives 74% (n = 2,400) | shares compounds with TPT1 inhibitor;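 active = inhibition above the primary screen limit, the mean inhibition of all tested compounds plus 3 SD, cut at about 25% in these data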
RNase T1 inh – RNase T1 inhibition in TPT1 counter-screen | shares compounds with TPT1 inhibitor | RNase T1 cleavage, fluorescence polarization, 1536-well | inhibition, % at 5 µM | actives 83% (n = 2,400);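 active = inhibition above the solvent-only control well mean plus 3 SD, limit set per screening run, cut at about 23% in these data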;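 also: plate controls were DMSO wells with enzyme for no effect and wells without RNase T1 for full effect; inhibitors block cleavage so intact labeled substrate keeps polarization high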
Target sequence (P00651 whole entry, looked up): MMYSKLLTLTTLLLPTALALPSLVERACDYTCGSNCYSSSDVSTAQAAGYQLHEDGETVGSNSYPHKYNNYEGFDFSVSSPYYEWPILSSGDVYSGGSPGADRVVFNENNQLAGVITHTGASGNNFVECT
IDE cell inh cf – cellular human IDE inhibition, confirmation; shares compounds with IDE cell inh; HEK cells, FAbetaB cleavage, fluorescence polarization; inhibition, % at 5.59 µM; actives 51% (n = 1,200); AID 435028;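 active = mean inhibition across triplicate wells above the cutoff set by the earlier primary insulin-degrading enzyme screen, cut at about 16% in these data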;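 also: 0% = DMSO wells and 100% = 60 µM reference IDE inhibitor Ii1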
HEK cytotox – counter-screen for IDE inhibitors: cytotoxicity in HEK cells; shares compounds with IDE cell inh; HEK293 cytotoxicity, ATP luminescence; inhibition, % at 5.59 µM; actives 28% (n = 1,200); in the data active = inhibition above about 22%;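 also: 0% = vehicle wells and 100% = reference cytotoxic drug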
Rpn11 confirm – confirmation of human proteasome Rpn11 inhibitors | shares compounds with Rpn11 block | purified human 26S proteasome, Ub4-pepOG fluorescence polarization; proteasome pretreated with epoxomicin | inhibition, % at 20 µM | actives 29% (n = 1,900) | AID 602318
MMP-2 counter-1 – counter-screen for RPN11 inhibitors: inhibition of human MMP-2 | shares compounds with Rpn11 block | recombinant MMP-2, FRET peptide cleavage fluorescence | inhibition, % at 20 µM | actives 4% (n = 1,900) | AID 602330;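 also: human MMP-2 activated beforehand with APMA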
Thrombin FP – thrombin (bovine) inhibition counter-screen. shares compounds with Rpn11 block. bovine thrombin cleavage of Ub4-pepOG, fluorescence polarization. inhibition, % at 20 µM. actives 13% (n = 1,900). AID 602333;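 active = mean inhibition at least 40% at 20 µM, or signal 3 deviations below plate average, so some actives read negative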;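 also: plate controls were thrombin with DMSO for no effect and buffer wells lacking thrombin for full effect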
CSN deneddyl val – validation of inhibitors of human CSN-mediated cullin deneddylation; actives 62% (n = 540); Csn5 deneddylation of SCF-Nedd8OG, fluorescence polarization, 90 min; inhibition, % at 16.6 µM; shares compounds with CSN inh; in the data active = inhibition above about 50%;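 also: 0% = DMSO with enzyme and 100% = no enzyme wells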
MMP-2 counter-2 – counter-screen for CSN deneddylation inhibitors: human MMP-2 inhibition. inhibition, % at 16.6 µM. recombinant MMP-2, FRET substrate fluorescence, 60 min. shares compounds with CSN inh. actives 33% (n = 540). AID 720655;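 active = corrected plate-normalized z-score of 5 or more, or -5 or less, or inhibition of 15% or more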;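 also: plate controls were DMSO wells with enzyme for no effect and buffer wells lacking MMP-2 for full effect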
Thrombin cntr – counter-screen for CSN deneddylation inhibitors: bovine thrombin inhibition; shares compounds with CSN inh; bovine thrombin cleavage of Ub4-pepOG, fluorescence polarization; inhibition, % at 16.6 µM; actives 49% (n = 540);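 active = inhibition at or above a set limit, with a fluorescence interference ratio between 0.5 and a set maximum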
* hit, by the source's call; x = not tested or not shown. Rule as the data show it, unless noted: active = inhibition above about 40%; inactive = the rest.

SMILES | HNF4A DNA FP | TPT1 inhibitor | IDE cell inh | Rpn11 block | IDE act | CSN inh | caTPT1 confirm | RNase T1 inh | Rpn11 confirm | MMP-2 counter-1 | Thrombin FP | others
CCOC(=O)C1=C(O)/C(=C\c2cccs2)N=C1C | 0 | 1 | 5 | -8 | -3 | -4 | x | x | x | x | x
COC(=O)/C=C/C(=O)Nc1cccc(C(F)(F)F)c1 | 0 | 2 | 2 | -4 | 1 | 3 | x | x | x | x | x
COc1ccccc1-c1ccc(/C=C2\C=CC(=O)O2)o1 | 94 | 114* | 29* | x | x | 77* | 117* | 113* | x | x | x | IDE cell inh cf=39*;HEK cytotox=12;CSN deneddyl val=48;MMP-2 counter-2=-26;Thrombin cntr=53*
Cc1cc(C(=O)Cn2cnc3cc(F)ccc3c2=O)c(C)n1C1CC1 | 2 | x | 3 | -5 | 1 | 3 | x | x | x | x | x
COc1cc(C2C(C#N)=C(N)Oc3cc(N(C)C)ccc32)cc2c1OCO2 (stereo not given) | 56 | 100* | 19* | x | -20 | 36* | 98* | 99* | x | x | x | IDE cell inh cf=15;HEK cytotox=67*;CSN deneddyl val=86*;MMP-2 counter-2=3;Thrombin cntr=20*
O=C(CCN1C(=O)/C(=C\c2ccco2)SC1=S)Nc1ccc(C(=O)O)c(O)c1 | -20 | 25* | 1 | 70* | 3 | 57* | 11 | 15 | 23 | 26 | 22 | CSN deneddyl val=72*;MMP-2 counter-2=14;Thrombin cntr=1
CC1=NN(C(C#N)c2c(C)nn(Cc3ccccc3)c2C)C(C)(C)C1 (stereo not given) | 4 | 1 | 6 | -4 | 2 | -6 | x | x | x | x | x
COc1ccc(/C=C2\C(=O)NC(=S)N2C(=O)c2ccc(C)cc2)cc1 | 16 | 49* | 2 | 64* | 2 | 48* | 66* | 78* | 107* | 18 | 56* | CSN deneddyl val=-4;MMP-2 counter-2=10;Thrombin cntr=37*
COc1ccc(-c2csc(NC(=O)C3CCN(C(=O)c4ccc(F)cc4)CC3)n2)cc1OC | 4 | 0 | 2 | 5 | -1 | 0 | x | x | x | x | x
O=C(NCc1cc(C(F)(F)F)ccc1Cl)c1cccc2c1C(=O)c1ccc(N3CCOCC3)cc1S2(=O)=O | 25 | x | -2 | 34 | -4 | 23 | x | x | x | x | x
CC1Sc2ccc(S(=O)(=O)N3CCC(C(=O)N4CCN(C)CC4)CC3)cc2NC1=O (stereo not given) | 3 | -1 | -1 | 11 | 9 | 0 | x | x | x | x | x
C#CCN1C(=O)S/C(=C/C=C/c2ccc(N(C)C)cc2)C1=O | 78* | 87* | 41* | x | -44 | 59* | 77* | 81* | x | x | x | IDE cell inh cf=57*;HEK cytotox=27*;CSN deneddyl val=54*;MMP-2 counter-2=-69*;Thrombin cntr=71*
O=C(O)c1cccc(-c2ccc(/C=N/Nc3ccc([N+](=O)[O-])cc3)o2)c1 | 124 | 124* | 18* | x | -10 | 93* | 126* | 120* | x | x | x | IDE cell inh cf=22*;HEK cytotox=10;CSN deneddyl val=51*;MMP-2 counter-2=-5;Thrombin cntr=49
COc1cc(/C=C2\SC(=S)N(NC(=O)c3ccc(O)cc3)C2=O)ccc1O | 50* | 35* | 85* | x | -85 | 50* | 39* | 52* | x | x | x | IDE cell inh cf=150*;HEK cytotox=10;CSN deneddyl val=53*;MMP-2 counter-2=2;Thrombin cntr=65*
O=c1oc2c(CN3CCOCC3)c(O)ccc2c2c1CCC2 | 2 | 2 | 2 | -7 | -2 | 3 | x | x | x | x | x
N#C/C(=C\c1ccc(N2CCOCC2)o1)C(=O)NC1CCCCC1 | 166 | 163* | 46* | x | -37 | 77* | 177* | 169* | x | x | x | IDE cell inh cf=48*;HEK cytotox=17;CSN deneddyl val=141*;MMP-2 counter-2=-10;Thrombin cntr=65*
CCCCn1c(N)c(N(CC(C)C)C(=O)C2=NN(c3cc(C)ccc3C)C(=O)CC2)c(=O)[nH]c1=O | -2 | 1 | 2 | 3 | -1 | -5 | x | x | x | x | x
COc1ccc(NC(=O)CSc2ccc3nnc(-c4cccnc4)n3n2)cc1OC | -1 | -3 | 6 | -2 | 1 | -1 | x | x | x | x | x
N#CC1=C(N)Oc2ccc3ccc(O)cc3c2C1c1ccsc1 (stereo not given) | -120 | x | x | -156 | -8 | -44 | x | x | x | x | x
COc1cc(/C=C2\SC(=S)N(Nc3ncc(C(F)(F)F)cc3Cl)C2=O)ccc1O | 82* | 27* | 51* | 72* | -87 | 67* | 32* | 43* | 75* | -20 | 75* | IDE cell inh cf=129*;HEK cytotox=7;CSN deneddyl val=78*;MMP-2 counter-2=-14;Thrombin cntr=61*
O=C1/C(=C\c2ccco2)CCC/C1=C\c1ccco1 | 62 | 55* | 15 | x | -32 | 39* | 65* | 72* | x | x | x | CSN deneddyl val=66*;MMP-2 counter-2=6;Thrombin cntr=53*
Cc1cc(N=Nc2ccccc2C(=O)O)c(C)c(C)c1O | 32* | 41* | -12 | 92* | 15 | 19 | 42* | 60* | 69* | -1 | 48*
CCN1C(=O)/C(=C\C=C2/C=CC=CN2CC)SC1=S | 136* | 27* | 4 | x | -9 | 53* | 36* | 55* | x | x | x | CSN deneddyl val=61*;MMP-2 counter-2=23*;Thrombin cntr=63*
C=CCSC1=N/C(=C\C=C\c2ccco2)C(=O)S1 | 1 | 29* | 4 | 37 | 4 | 57* | 28* | 38* | x | x | x | CSN deneddyl val=68*;MMP-2 counter-2=30*;Thrombin cntr=8
NC(=O)C1CCN(C(=O)c2ccc3c(c2)S(=O)(=O)c2ccccc2C3=O)CC1 | -3 | -4 | -4 | 0 | -3 | 3 | x | x | x | x | x
COc1cccc(/C=N/NC(=O)c2c(C)nc3ccc(Br)cn23)c1O | 4 | 31* | 1 | 16 | 3 | 45* | 43* | 46* | x | x | x | CSN deneddyl val=6;MMP-2 counter-2=2;Thrombin cntr=-18
CCOCCCNc1nc2c(C)cccn2c(=O)c1/C=C1\SC(=S)N(CC(C)C)C1=O | 57* | 52* | 5 | 75* | -1 | 47* | 76* | 95* | 91* | 60* | 72* | CSN deneddyl val=76*;MMP-2 counter-2=-5;Thrombin cntr=20*
COc1ccc2[nH]c3c(N4CCN(Cc5ccc6c(c5)OCO6)CC4)ncnc3c2c1 | -2 | 3 | 15 | -4 | -2 | -3 | x | x | x | x | x

Screening data from PubChem BioAssay.
